Converted amounts (≈) assume the structure as drawn. The source made the active and inactive calls. No cut-off for these calls is given here.
Key:
[1] = test system: HaCaT; assay: Cytotoxicity against human HaCaT cells after 24 hrs by neutral red dye uptake assay; type: cell-based; conditions: for IC50: Homo sapiens, HaCaT; for IC05: human, hacat
In short: (§1)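 Cells kept in DMEM with 10% FBS at 37 °C, 5% CO2. Seeded at 20,000 cells/well, grown 24 h, then exposed 24 h to a concentration series. Neutral red (0.05%) added for 3 h at 37 °C, dye extracted with 1% acetic acid in 50% ethanol, absorbance read at 540 nm. IC50, IC05 and 95% confidence intervals derived from a downhill logistic curve fit.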

[2] = test system: Mus musculus; assay: Wound healing activity in Swiss albino mouse circular excision wound model assessed as hydroxyproline content in skin applied topically qd after 7 days by spectrophotometric analysis; type: functional
In short: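 Skin from ointment-treated mouse wounds (7 days) dried at 60–70 °C to constant weight, then hydrolyzed in 6 N HCl for 3 h at 130 °C. Hydrolysate neutralized to pH 7, oxidized with chloramine T and reacted with Ehrlich reagent at 60 °C. Read at 557 nm and reported as mg/g with S.E.M.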

[3] = species on record: Bos taurus; assay: Inhibition of bovine hyaluronidase assessed as sodium hyaluronate conversion to N-acetylglucosamine at 50 ug/ml by spectrophotometric analysis relative to control
[4] = species on record: Bos taurus; assay: Inhibition of bovine hyaluronidase assessed as sodium hyaluronate conversion to N-acetylglucosamine at 100 ug/ml by spectrophotometric analysis relative to control
[5] = test system: Hathewaya histolytica; assay: Inhibition of Clostridium histolyticum collagenase using N-[3-(2-Furyl)acryloyl]-Leu-Gly-Pro-Ala as substrate at 50 ug/ml after 15 mins by spectrophotometric analysis relative to control
In short: (§2)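 Samples dissolved in DMSO and diluted in 50 mM Tricine buffer (0.4 M NaCl, 0.01 M CaCl2, pH 7.5). Clostridium histolyticum collagenase and sample preincubated 5 min at 25 °C, then incubated 15 min. FALGPA substrate, prepared at 2 mM in the same buffer, was then added. Inhibition given as % with S.E.M.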

[6] = test system: Hathewaya histolytica; assay: Inhibition of Clostridium histolyticum collagenase using N-[3-(2-Furyl)acryloyl]-Leu-Gly-Pro-Ala as substrate at 100 ug/ml after 15 mins by spectrophotometric analysis relative to control; in short: as §2
[7] = target: T1, Neutrophil elastase (Homo sapiens) (UniProt P08246); assay: Inhibition of human neutrophil elastase assessed as N-methoxysuccinyl-Ala-Ala-Pro-Val p-nitroanilide conversion to p-nitroaniline at 50 ug/ml after 1 hr by spectrophotometric analysis relative to control
T1 sequence (whole entry): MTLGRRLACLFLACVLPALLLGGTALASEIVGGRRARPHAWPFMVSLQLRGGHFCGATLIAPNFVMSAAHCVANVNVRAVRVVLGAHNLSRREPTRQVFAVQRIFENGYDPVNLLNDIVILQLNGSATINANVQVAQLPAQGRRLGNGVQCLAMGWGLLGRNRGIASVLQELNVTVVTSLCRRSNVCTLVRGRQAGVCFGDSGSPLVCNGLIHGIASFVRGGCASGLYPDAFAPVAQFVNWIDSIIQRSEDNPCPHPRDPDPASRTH
In short: (§3)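 Sample and human neutrophil elastase (17 mU/ml) mixed in 0.1 M Tris–HCl, pH 7.5, and held 5 min at 25 °C. MeOSuc-Ala-Ala-Pro-Val p-nitroanilide was added and the mixture incubated 1 h at 37 °C. Reaction stopped with soybean trypsin inhibitor (1 mg/ml); p-nitroaniline absorbance read immediately. Inhibition given as % with S.E.M.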

[8] = target: T1, Neutrophil elastase (Homo sapiens); assay: Inhibition of human neutrophil elastase assessed as N-methoxysuccinyl-Ala-Ala-Pro-Val p-nitroanilide conversion to p-nitroaniline at 100 ug/ml after 1 hr by spectrophotometric analysis relative to control; in short: as §3
[9] = test system: HaCaT; assay: Wound healing activity in human HaCaT cells assessed as wound closure rate at 5 uM after 24 hrs by inverted microscopic analysis; type: functional, cell-based
In short: (§4)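 Confluent HaCaT monolayers scratched with a pipette tip, washed, re-fed with medium and exposed to compound for 24 h; 20% (v/v) platelet lysate served as positive control. Cells fixed in 3.7% formaldehyde and stained with 0.1% toluidine blue. Wound width measured by inverted microscope with camera at 0 and 24 h; closure taken as the width difference. Results expressed relative to control mean (100%), two independent experiments, n = 20 each.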

[10] = test system: HaCaT; assay: Wound healing activity in human HaCaT cells assessed as wound closure rate at 2.5 ug/mL after 24 hrs by inverted microscopic analysis; type: functional, cell-based; in short: as §4
[11] = test system: HaCaT; assay: Wound healing activity in human HaCaT cells assessed as wound closure rate at 2.2 ug/mL after 24 hrs by inverted microscopic analysis; type: functional, cell-based; in short: as §4
[12] = test system: HaCaT; assay: Wound healing activity in human HaCaT cells assessed as wound closure rate at 2 ug/mL after 24 hrs by inverted microscopic analysis; type: functional, cell-based; in short: as §4
[13] = test system: HaCaT; assay: Wound healing activity in human HaCaT cells assessed as wound closure rate at 2.1 ug/mL after 24 hrs by inverted microscopic analysis; type: functional, cell-based; in short: as §4
[14] = test system: Mus musculus; assay: Wound healing activity in Swiss albino mouse circular excision wound model assessed as wound contraction applied topically qd after 10 days (reference value: 6.29%); type: functional
[15] = test system: Mus musculus; assay: Wound healing activity in Swiss albino mouse circular excision wound model assessed as wound contraction applied topically qd after 8 days (reference value: 2.18%); type: functional
[16] = test system: Mus musculus; assay: Wound healing activity in Swiss albino mouse circular excision wound model assessed as wound contraction applied topically qd after 6 days (reference value: 3.41%); type: functional
[17] = test system: Mus musculus; assay: Wound healing activity in Swiss albino mouse circular excision wound model assessed as wound contraction applied topically qd after 4 days relative to control; type: functional; parameters: concentration or dose not given beside the values
[18] = test system: Mus musculus; assay: Wound healing activity in Swiss albino mouse circular excision wound model assessed as wound contraction applied topically qd after 2 days relative to control; type: functional; parameters: concentration or dose not given beside the values
[19] = test system: Mus musculus; assay: Wound healing activity in Swiss albino mouse circular excision wound model assessed as wound contraction applied topically qd measured on the same day relative to control; type: functional; parameters: concentration or dose not given beside the values
[20] = test system: Rattus norvegicus; assay: Wound healing activity in Sprague-Dawley rat linear incision wound model assessed as tensile strength of wound applied topically qd for 9 days measured on day 10 by tensiometer (reference value: 10.6%); type: functional
[21] = test system: HaCaT; assay: Wound healing activity in human HaCaT cells assessed as wound closure rate at 1.7 ug/mL after 24 hrs by inverted microscopic analysis; type: functional, cell-based; in short: as §4
[22] = test system: A-431; assay: Cytotoxicity against human A431 cells after 24 hrs by neutral red dye uptake assay; type: functional, cell-based; conditions: A-431, 24 h; in short: as §1

Row | SMILES | IC50 [1] | IC05 [1] | Activity [2] | inhibition [3] | inhibition [4] | inhibition [5] | inhibition [6] | inhibition [7] | inhibition [8] | Activity [9] | Activity [10] | Activity [11] | Activity [12] | Activity [13] | Activity [14] | Activity [15] | Activity [16] | Activity [17] | Activity [18] | Activity [19] | also measured
1 | CC(=O)c1c(O)c(C)c(O)c2c1OC1=CC(=O)/C(=C(/C)N[C@@H](CCCNC(=N)N)C(=O)O)C(=O)[C@@]12C | 163 µg/mL (≈ 326 µM) | 16 µg/mL | – | – | – | – | – | – | – | – | – | – | – | – | – | – | – | – | – | – | –
2 | CC(=O)C1=C(O)C=C2Oc3c(C(C)=O)c(O)c(C)c(O)c3[C@@]2(C)C1=O [(+)-USNIC ACID] | 24 µg/mL (≈ 69.7 µM) | 0.5 µg/mL | 36.1 mg/g | 14.4% | 33.1% | 27.1% | 51.2% | 22.1% | 36.4% | Active | Active | Active | Active | Active | 1.85% | 5.62% | 10.25% | 14.1% | 17.04% | 19.59% | Activity [20]: 31.9%; Activity [21]: Active; IC50 [22]: 15 µg/mL (≈ 43.6 µM)
3 | CC(=O)c1c(O)c(C)c(O)c2c1OC1=CC(=O)/C(=C(/C)N[C@@H](Cc3ccc(O)cc3)C(=O)O)C(=O)[C@@]12C | 13 µg/mL (≈ 25.6 µM) | 1.3 µg/mL | – | – | – | – | – | – | – | Active | Active | Active | Active | Active | – | – | – | – | – | – | Activity [21]: Active; IC50 [22]: 36 µg/mL (≈ 70.9 µM)
4 | CC(=O)c1c(O)c(C)c(O)c2c1OC1=CC(=O)/C(=C(/C)N[C@@H](Cc3c[nH]cn3)C(=O)O)C(=O)[C@@]12C | 36 µg/mL (≈ 74.8 µM) | 1.7 µg/mL | – | – | – | – | – | – | – | – | – | – | – | – | – | – | – | – | – | – | –
5 | CC(=O)c1c(O)c(C)c(O)c2c1OC1=CC(=O)/C(=C(/C)N)C(=O)[C@@]12C | – | – | – | 35.3% | 41.9% | 20.7% | 33.1% | 13.3% | 15.3% | – | – | – | – | – | – | – | – | – | – | – | –
6 | CC(=O)c1c(O)c(C)c(O)c2c1OC1=CC(=O)/C(=C(/C)NCCc3c[nH]c4ccccc34)C(=O)[C@@]12C | 5.3 µg/mL (≈ 10.9 µM) | 2.5 µg/mL | – | – | – | – | – | – | – | – | – | – | – | – | – | – | – | – | – | – | IC50 [22]: 29 µg/mL (≈ 59.6 µM)
7 | CC(=O)c1c(O)c(C)c(O)c2c1OC1=CC(=O)/C(=C(/C)NCCSSCCN/C(C)=C3\C(=O)C=C4Oc5c(C(C)=O)c(O)c(C)c(O)c5[C@@]4(C)C3=O)C(=O)[C@@]12C | – | – | 20.4 mg/g | 10% | 18.3% | 20.8% | 29.3% | 21.3% | 30.1% | – | – | – | – | – | 2.96% | 6.48% | 12.48% | 15.92% | 17.95% | 19.25% | Activity [20]: 15.91%
8 | CC(=O)c1c(O)c(C)c(O)c2c1OC1=CC(=O)/C(=C(/C)NCCS(=O)(=O)O)C(=O)[C@@]12C | 47 µg/mL (≈ 104 µM) | – | 30.8 mg/g | – | – | – | – | – | – | Active | Active | Active | Active | Active | 2.29% | 5.04% | 11.42% | 14.52% | 17.74% | 19.33% | Activity [20]: 29.3%; Activity [21]: Active
9 | CC(=O)c1c(O)c(C)c(O)c2c1OC1=CC(=O)/C(=C(/C)NCC(=O)O)C(=O)[C@@]12C | 5.8 µg/mL (≈ 14.5 µM) | 0.2 µg/mL | – | – | – | – | – | – | – | – | – | – | – | – | – | – | – | – | – | – | IC50 [22]: 4.1 µg/mL (≈ 10.2 µM)
10 | O=C(O[C@@H]1Cc2c(O)cc(O)cc2O[C@@H]1c1cc(O)c(O)c(O)c1)c1cc(O)c(O)c(O)c1 | – | – | – | – | – | – | 41.2% | – | 88.2% | – | – | – | – | – | – | – | – | – | – | – | –
11 | O=C(OC[C@H]1O[C@@H](OC(=O)c2cc(O)c(O)c(OC(=O)c3cc(O)c(O)c(O)c3)c2)[C@H](OC(=O)c2cc(O)c(O)c(OC(=O)c3cc(O)c(O)c(O)c3)c2)[C@@H](OC(=O)c2cc(O)c(O)c(OC(=O)c3cc(O)c(O)c(O)c3)c2)[C@@H]1OC(=O)c1cc(O)c(O)c(OC(=O)c2cc(O)c(O)c(O)c2)c1)c1cc(O)c(O)c(OC(=O)c2cc(O)c(O)c(O)c2)c1 | – | – | – | – | 76.3% | – | – | – | – | – | – | – | – | – | – | – | – | – | – | – | –
12 | CC(=O)c1c(O)c(C)c(O)c2c1OC1=CC(=O)/C(=C(/C)NCCCC(=O)O)C(=O)[C@@]12C | 150 µg/mL (≈ 349 µM) | 67 µg/mL | 43 mg/g | 25.8% | 39.4% | 21.4% | 49.2% | 25.1% | 30.3% | Active | Active | Active | Active | Active | 0.66% | 3.84% | 9.01% | 12.81% | 16.03% | 19.7% | Activity [20]: 47.6%; Activity [21]: Active
13 | CC(=O)c1c(O)c(C)c(O)c2c1OC1=CC(=O)/C(=C(/C)NCCS)C(=O)[C@@]12C | 155 µg/mL (≈ 384 µM) | 43 µg/mL | 39.8 mg/g | 10.2% | 15.6% | 19.5% | 27.3% | 15.3% | 20.4% | Active | Active | Active | Active | Active | 1.39% | 4.42% | 10.25% | 13.74% | 16.41% | 19.46% | Activity [20]: 35.2%; Activity [21]: Active
